Source: ChEMBL document CHEMBL1649304, “Efficacy of posaconazole as treatment and prophylaxis against Fusarium solani” (Antimicrob Agents Chemother, 2010)
Converted amounts (≈) assume the structure as drawn. The source made the active and inactive calls. The rule behind the calls is not given here.

Experiments:
[1] = system: Fusarium solani; test: Antifungal activity against inoculum range 6.5 x 10^5 to 6.8 x 10^5 conidia/animal Fusarium solani infected in ICR mouse assessed as bacterial count in kidney tissue at 6.25 mg/kg, po BID treated after 12 hrs of inoculation; assay type: functional
Method in brief: (§1)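 Outbred ICR mice were made neutropenic with 5-fluorouracil 150 mg/kg i.v. 1 day before i.v. infection with F. solani isolate 95-2478 conidia (0.2 ml). Posaconazole oral suspension was given by gavage BID from 12 h after inoculation until day 9. Kidneys from moribund animals were homogenized and plated on potato dextrose agar, and CFU/g was counted after 48 h. Group medians were compared with untreated controls by Mann-Whitney.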

[2] = system: Fusarium solani; test: Antifungal activity against inoculum range 6.5 x 10^5 to 6.8 x 10^5 conidia/animal Fusarium solani infected in ICR mouse assessed as rate of survival at 25 mg/kg, po BID treated after 12 hrs of inoculation; assay type: functional, organism-based; set-up: dose 25 mg/kg
Method in brief: (§2)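 Neutropenic ICR mice (5-fluorouracil 150 mg/kg i.v., day −1) were infected i.v. with F. solani 95-2478 conidia. Posaconazole oral suspension was gavaged BID starting 12 h postinoculation and continued to day 9, then mice were followed off therapy to day 15. Moribund mice were euthanized and death was recorded the next day. Median and percent survival come from Kaplan-Meier curves versus untreated controls.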

[3] = system: Fusarium solani; test: Antifungal activity against inoculum range 6.5 x 10^5 to 6.8 x 10^5 conidia/animal Fusarium solani infected in ICR mouse assessed as rate of survival at 12.5 mg/kg, po BID treated after 12 hrs of inoculation; assay type: functional, organism-based; set-up: dose 12.5 mg/kg; method in brief: as §2
[4] = system: Fusarium solani; test: Antifungal activity against low - inoculum 7.5 x 10^4 conidia/ml Fusarium solani infected in ICR mouse assessed as bacterial count in kidney tissue at 6.25 mg/kg, po BID treated 2 days prior of infection; assay type: functional
Method in brief: (§3)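 Prophylaxis model: posaconazole oral suspension was given by gavage BID starting 2 days before i.v. conidial challenge and continued to day 9. ICR mice were made neutropenic with 5-fluorouracil 150 mg/kg i.v. 1 day pre-inoculation, with n ≥10 per regimen. Kidneys were homogenized and plated on potato dextrose agar, and CFU/g was read after 48 h. Results were compared with untreated controls by Mann-Whitney.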

[5] = system: Fusarium oxysporum; test: Antifungal activity against Fusarium oxysporum isolate infected in ICR mouse; assay type: functional
[6] = system: Fusarium solani; test: Antifungal activity against inoculum range 7.7 x 10^4 to 7.8 x 10^4 conidia/animal Fusarium solani infected in ICR mouse assessed as bacterial count in kidney tissue at 50 mg/kg, po BID treated after 12 hrs of inoculation; assay type: functional; method in brief: as §1
[7] = system: Fusarium solani; test: Antifungal activity against inoculum range 6.5 x 10^5 to 6.8 x 10^5 conidia/animal Fusarium solani infected in ICR mouse assessed as bacterial count in kidney tissue at 25 mg/kg, po BID treated after 12 hrs of inoculation; assay type: functional; method in brief: as §1
[8] = system: Fusarium solani; test: Antifungal activity against high inoculum 2.9 x 10^6 conidia/animal Fusarium solani infected in ICR mouse assessed as bacterial count in kidney tissue at 25 mg/kg, po BID treated after 12 hrs of inoculation; assay type: functional; method in brief: as §1
[9] = system: Fusarium solani; test: Antifungal activity against inoculum of 1x10^4 conidia/ml Fusarium solani isolate 95-2478 after 24 hrs by XTT assay; assay type: functional, organism-based; settings: isolate 95-2478, 24 h
Method in brief: (§4)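 Isolate 95-2478 conidia were grown 10 days at 37°C on potato dextrose agar. They were exposed in microtiter trays to posaconazole (DMSO stock; final 0 to 8 μg/ml) in RPMI with 2% glucose and 0.165 M MOPS, pH 7.0. Incubation ran 24 or 48 h, and XTT reduction was read at 492 nm in triplicate. Absorbance was expressed as percent of growth control, and IC50/IC90 came from a four-parameter inhibitory sigmoid fit.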

[10] = Drug concentration in uninfected nonimmunosppressed ICR mouse serum at 50 mg/kg, po BID after 4 hrs; assay type: ADME, organism-based; set-up: dose 50 mg/kg, route oral; settings: read-out: Drug uptake
Method in brief: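 Uninfected, nonimmunosuppressed mice received 5 oral-gavage BID doses, and serum was taken 4 h after the last dose. Serum (100 μl, duplicate) was placed in wells cut in potato dextrose agar seeded with Candida kefyr ATCC 66028 at 1 × 10^4 cells/ml. Inhibition zones were measured after 48 h, and concentration was interpolated from a standard curve.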

[11] = system: Fusarium solani; test: Antifungal activity against low - inoculum 7.5 x 10^4 conidia/ml Fusarium solani infected in ICR mouse assessed as rate of survival at 25 mg/kg, po BID treated 2 days prior of infection; assay type: functional, organism-based; set-up: dose 25 mg/kg
Method in brief: (§5)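 Dosing began 2 days before i.v. F. solani 95-2478 challenge in ICR mice made neutropenic with 5-fluorouracil (150 mg/kg i.v., day −1). Posaconazole oral suspension was gavaged BID through day 9, with observation off drug until day 15, n ≥10 per regimen. Moribund animals were euthanized and scored dead the next day. Kaplan-Meier median survival was compared with untreated controls.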

[12] = system: Fusarium solani; test: Antifungal activity against inoculum range 6.5 x 10^5 to 6.8 x 10^5 conidia/animal Fusarium solani infected in ICR mouse assessed as rate of survival at 50 mg/kg, po BID treated after 12 hrs of inoculation; assay type: functional, organism-based; set-up: dose 50 mg/kg; method in brief: as §2
[13] = system: Fusarium solani; test: Antifungal activity against high inoculum 2.9 x 10^6 conidia/animal Fusarium solani infected in ICR mouse assessed as bacterial count in kidney tissue at 50 mg/kg, po BID treated after 12 hrs of inoculation; assay type: functional; method in brief: as §1
[14] = system: Fusarium solani; test: Antifungal activity against inoculum of 1x10^5 conidia/ml Fusarium solani isolate 95-2478 after 48 hrs by XTT assay; assay type: functional, organism-based; settings: isolate 95-2478, 48 h; method in brief: as §4
[15] = system: Fusarium solani; test: Antifungal activity against mid- inoculum 6.5 x 10^5 conidia/ml Fusarium solani infected in ICR mouse assessed as bacterial count in kidney tissue at 50 mg/kg, po BID treated 2 days prior of infection; assay type: functional; method in brief: as §3
[16] = system: Fusarium solani; test: Antifungal activity against high inoculum 2.9 x 10^6 conidia/animal Fusarium solani infected in ICR mouse assessed as bacterial count in kidney tissue at 12.5 mg/kg, po BID treated after 12 hrs of inoculation; assay type: functional; method in brief: as §1
[17] = system: Fusarium solani; test: Antifungal activity against low - inoculum 7.5 x 10^4 conidia/ml Fusarium solani infected in ICR mouse assessed as rate of survival at 6.25 mg/kg, po BID treated 2 days prior of infection; assay type: functional, organism-based; set-up: dose 6.25 mg/kg; method in brief: as §5
[18] = system: Fusarium solani; test: Antifungal activity against inoculum range 7.7 x 10^4 to 7.8 x 10^4 conidia/animal Fusarium solani infected in ICR mouse assessed as bacterial count in kidney tissue at 6.25 mg/kg, po BID treated after 12 hrs of inoculation; assay type: functional; method in brief: as §1
[19] = system: Fusarium solani; test: Antifungal activity against mid- inoculum 6.5 x 10^5 conidia/ml Fusarium solani infected in ICR mouse assessed as bacterial count in kidney tissue at 12.5 mg/kg, po BID treated 2 days prior of infection; assay type: functional; method in brief: as §3
[20] = system: Fusarium solani; test: Antifungal activity against mid- inoculum 6.5 x 10^5 conidia/ml Fusarium solani infected in ICR mouse assessed as bacterial count in kidney tissue at 25 mg/kg, po BID treated 2 days prior of infection; assay type: functional; method in brief: as §3
[21] = system: Fusarium solani; test: Antifungal activity against inoculum range 7.7 x 10^4 to 7.8 x 10^4 conidia/animal Fusarium solani infected in ICR mouse assessed as rate of survival at 25 mg/kg, po BID treated after 12 hrs of inoculation; assay type: functional, organism-based; set-up: dose 25 mg/kg; method in brief: as §2
[22] = system: Fusarium solani; test: Antifungal activity against inoculum range 7.7 x 10^4 to 7.8 x 10^4 conidia/animal Fusarium solani infected in ICR mouse assessed as bacterial count in kidney tissue at 25 mg/kg, po BID treated after 12 hrs of inoculation; assay type: functional; method in brief: as §1
[23] = system: Fusarium solani; test: Antifungal activity against mid- inoculum 6.5 x 10^5 conidia/ml Fusarium solani infected in ICR mouse assessed as rate of survival at 6.25 mg/kg, po BID treated 2 days prior of infection; assay type: functional, organism-based; set-up: dose 6.25 mg/kg; method in brief: as §5

CC[C@@H]([C@H](C)O)n1ncn(-c2ccc(N3CCN(c4ccc(OC[C@@H]5CO[C@@](Cn6cncn6)(c6ccc(F)cc6F)C5)cc4)CC3)cc2)c1=O [POSACONAZOLE]
log10CFU/g [1]: 6 | Activity [2]: Active | Activity [3]: Active | log10CFU/g [4]: 2.8 | MIC [5]: > 16 µg/mL | log10CFU/g [6]: 4.6 | log10CFU/g [7]: 5.6 | log10CFU/g [8]: 5.3 | IC50 [9]: 1.7 µg/mL (≈ 2.43 µM) | IC90 [9]: 4.1 µg/mL (≈ 5.85 µM) | concentration at 4 h [10]: 5300 ng/mL | Activity [11]: Active | Activity [12]: Active | log10CFU/g [13]: 5.2 | IC50 [14]: > 8 µg/mL | IC90 [14]: > 8 µg/mL | log10CFU/g [15]: 4.7 | log10CFU/g [16]: 5.3 | Activity [17]: Active | log10CFU/g [18]: 5 | log10CFU/g [19]: 5.5 | log10CFU/g [20]: 5.5 | Activity [21]: Active | log10CFU/g [22]: 5 | Activity [23]: Active
